From ChEMBL document CHEMBL2021764, “2-Aminothiophenes as building blocks in heterocyclic synthesis: synthesis and antimicrobial evaluation of a new class of pyrido[1,2-a]thieno[3,2-e]pyrimidine, quinoline and pyridin-2-one derivatives” (2012)

Assays:
Format in all cases: functional
Bacillus subtilis = assay: Antibacterial activity against Bacillus subtilis 154921 at 1 mg/ml after 24 hrs by agar-well diffusion technique; settings: Bacillus subtilis, 154921, 24 h; read-out: DIZ
Outline: (§1)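 Each bacterial strain (0.1 ml) was spread on nutrient agar, and 4 mm wells were cut with a sterile cork borer. Wells were loaded with test chemical at a final 1 mg ml^-1, then incubated at 37 °C for 24 h. Inhibition zone diameters around the wells were measured, averaged over 3 replicas.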

Escherichia coli = assay: Antibacterial activity against Escherichia coli 124300 at 1 mg/ml after 24 hrs by agar-well diffusion technique; settings: Escherichia coli, 124300, 24 h; read-out: DIZ; outline: as §1
Candida albicans = assay: Antifungal activity against Candida albicans 155965 at 1 mg/ml after 48 hrs by agar-well diffusion technique; settings: Candida albicans, 155965, 48 h; read-out: DIZ
Outline: (§2)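 Yeast (0.1 ml) was spread on potato dextrose agar, and 4 mm wells were cut with a sterile cork borer. Wells were loaded with test chemical at a final 1 mg ml^-1, then incubated at 25 °C for 48 h. Inhibition zones around the wells were measured, averaged over 3 replicas.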

Saccharomyces cerevisiae = assay: Antifungal activity against Saccharomyces cerevisiae 156250 at 1 mg/ml after 48 hrs by agar-well diffusion technique; settings: Saccharomyces cerevisiae, 156250, 48 h; read-out: DIZ; outline: as §2
Staphylococcus aureus = assay: Antibacterial activity against Staphylococcus aureus 155554A at 1 mg/ml after 24 hrs by agar-well diffusion technique; settings: read-out: DIZ; outline: as §1
Pseudomonas aeruginosa = assay: Antibacterial activity against Pseudomonas aeruginosa 155250A at 1 mg/ml after 24 hrs by agar-well diffusion technique; settings: read-out: DIZ; outline: as §1
Serratia marcescens = assay: Antibacterial activity against Serratia marcescens 155449 at 1 mg/ml after 24 hrs by agar-well diffusion technique; settings: Serratia marcescens, 155449, 24 h; read-out: DIZ; outline: as §1

| Compound | zone of inhibition at 1000 µg/mL (Bacillus subtilis) [mm] | zone of inhibition at 1000 µg/mL (Escherichia coli) [mm] | zone of inhibition at 1000 µg/mL (Candida albicans) [mm] | zone of inhibition at 1000 µg/mL (Saccharomyces cerevisiae) [mm] | zone of inhibition at 1000 µg/mL (Staphylococcus aureus) [mm] | zone of inhibition at 1000 µg/mL (Pseudomonas aeruginosa) [mm] | zone of inhibition at 1000 µg/mL (Serratia marcescens) [mm] |
| --- | --- | --- | --- | --- | --- | --- | --- |
| CCOC(=O)c1sc(NC(=O)CC#N)c(C#N)c1C | 7 | 7 | 0 | 0 | – | – | – |
| CN(C)/C=C(\C#N)C(=O)Nc1scc(-c2ccc(Cl)cc2)c1C#N | 1 | 4 | 0 | 1.3 | 0 | 4 | 7 |
| N#Cc1c(-c2ccccc2)csc1NC(=O)c1cn[nH]c1N | 2 | 2.6 | 4 | 2.6 | 0 | 6.6 | 0.7 |
| N#Cc1c(-c2ccc(Cl)cc2)csc1NC(=O)c1cn[nH]c1N | 7.3 | 0 | 6.6 | 4 | 2 | 3.3 | 2 |
| N#Cc1c(-c2ccccc2)c(C#N)c2[nH]c(=O)c3c(-c4ccccc4)csc3n2c1=N | 4 | 6.3 | 2 | 2.6 | 0 | 4 | 4.6 |
| Cc1ccc(-c2c(C#N)c(=N)n3c([nH]c(=O)c4c(-c5ccccc5)csc43)c2C#N)cc1 | 2 | 2.6 | 0 | 0.7 | 0 | 6 | 3.3 |
| N#Cc1c(-c2ccc([N+](=O)[O-])cc2)c(C#N)c2[nH]c(=O)c3c(-c4ccccc4)csc3n2c1=N | 2 | 4 | 0 | 0 | 0 | – | 4.6 |
| N#Cc1c(-c2ccc(Cl)cc2)c(C#N)c2[nH]c(=O)c3c(-c4ccccc4)csc3n2c1=N | 1.6 | 4.6 | 0 | 1.3 | 0 | – | 3.3 |
| N#Cc1c(-c2ccccc2)c(C#N)c2[nH]c(=O)c3c(-c4ccc(Cl)cc4)csc3n2c1=N | 2 | 4 | 0 | 4 | 0 | 6 | 4 |
| Cc1ccc(-c2c(C#N)c(=N)n3c([nH]c(=O)c4c(-c5ccc(Cl)cc5)csc43)c2C#N)cc1 | 2 | 3.3 | 0 | 2 | 0 | 6 | 4 |
| N#Cc1c(-c2ccc([N+](=O)[O-])cc2)c(C#N)c2[nH]c(=O)c3c(-c4ccc(Cl)cc4)csc3n2c1=N | 4 | 5.3 | 2.6 | 1.3 | 0 | 6 | 4 |
| N#Cc1c(-c2ccc(Cl)cc2)c(C#N)c2[nH]c(=O)c3c(-c4ccc(Cl)cc4)csc3n2c1=N | 3.3 | 4 | 0 | 0.7 | 0 | 7 | 2.6 |
| CCOC(=O)c1sc2c(c1C)c(=O)[nH]c1c(C#N)c(-c3ccc(Cl)cc3)c(C#N)c(=N)n12 | 2 | 8 | 0 | 0 | 0 | 6 | 4.6 |
| CN(C)c1ccc(/C=C(\C#N)C(=O)Nc2scc(-c3ccccc3)c2C#N)cc1 | 0 | 2 | 0 | 0 | 0 | 4 | 7.3 |
